The values below come from ChEMBL document CHEMBL1134670, “Synthesis and cytotoxicity on sensitive and doxorubicin-resistant cell lines of new pyrrolo[2,1-c][1,4]benzodiazepines related to anthramycin” (J Med Chem, 2001).

Structures are written as SMILES.

For test [1], the system named is K562. Put plainly: In vitro cytotoxicity expressed as concentration that inhibit 50% of K562R (resistant clone) cell proliferation. In kind it is functional, cell-based. The conditions noted are these: Homo sapiens.
Test [2] has as its system K562. Put plainly: In vitro cytotoxicity expressed as concentration that inhibits 50% of K562S (sensitive clone)cell proliferation. In kind it is functional, cell-based. As to conditions: Homo sapiens.
The subject of a further test is Vero. Put plainly: In vitro cytotoxicity expressed as conc. that inhibits 50% of VERO(monkey kidney) cell proliferation. The class given is functional, cell-based. As to conditions: Chlorocebus sabaeus. In short, it runs like this:
(§1)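 KB and VERO monolayers in medium 199 with 10% newborn calf serum, 12 × 10^4 cells seeded per well. Serial dilutions from a DMSO or water stock were added at seeding, with final DMSO below 1%. Cultures were held 48 h at 37 °C in 5% CO2. Viability was then measured after 18 h in neutral red medium, SDS lysis and dye absorbance at 540 nm.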

The test system of another test is HCT-116. Put plainly: In vitro cytotoxicity expressed as concentration that inhibits 50% of HCT(human colon carcinoma)116 cell proliferation. In kind it is functional, cell-based.
For a further test, the species on record is Homo sapiens. Put plainly: In vitro cytotoxicity expressed as conc. that inhibits 50% of KB (human) cell proliferation. In kind it is functional. In short, it runs like this: as §1
Test [3] relates to HCT-15. Put plainly: In vitro cytotoxicity expressed as concentration that inhibits 50% of HCT 15 (colon) sensitive variant cell proliferation. In kind it is functional, cell-based. As to conditions: Homo sapiens. An outline of the steps:
(§2)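 Cells were kept at 37 °C in sealed dishes of MEM with 10% heat-inactivated FCS plus glutamine, penicillin, streptomycin and gentamycin. […] Cells were plated at 10 000 cells/mL for 24 h, then given nine concentrations from 10^-5 to 10^-9 M. Growth was read by MTT colorimetric assay.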

Test [4] can be described thus: (§3) In vitro cytotoxicity expressed as concentration that inhibits 50% of J82 (bladder) resistant variant cell proliferation. The conditions noted are these: Homo sapiens. The class given is functional. In short, it runs like this: as §2
A short description of test [5]: as §3. The class given is functional. As to conditions: Homo sapiens. An outline of the steps:
as §2
The source holds these as a separate data set.

Test [6] has as its system K562. Put plainly: In vitro cytotoxicity expressed as concentration that inhibits 50% of K562R (resistant clone) cell proliferation. The class given is functional, cell-based. The conditions noted are these: Homo sapiens.
The subject of test [7] is LoVo. Put plainly: In vitro cytotoxicity expressed as concentration that inhibits 50% of LoVo (colon) resistant cell proliferation. In kind it is functional, cell-based. The conditions noted are these: Homo sapiens. An outline of the steps:
as §2

Test [8] concerns T-24. Kind of test: In vitro cytotoxicity expressed as concentration that inhibits 50% of T24 (bladder) resistant variant cell proliferation. The class given is functional, cell-based. As to conditions: Homo sapiens. In short, it runs like this: as §2
The subject of a further test is U373 MG. Put plainly: In vitro cytotoxicity expressed as concentration that inhibits 50% of U373 (glioblastoma) sensitive variant cell proliferation. The class given is functional, cell-based, U-373MG ATCC. As to conditions: Homo sapiens. In short, it runs like this: as §2
Test [9] is described as follows: In vitro cytotoxicity expressed as concentration that inhibits 50% of U373 (glioblastoma) resistant variant cell proliferation. In kind it is functional, cell-based, U-373MG ATCC. The conditions noted are these: Homo sapiens, U373 MG. An outline of the steps: as §2
The test system of test [10] is U-87 MG. Kind of test: In vitro cytotoxicity expressed as concentration that inhibits 50% of U87 (glioblastoma) resistant variant cell proliferation. In kind it is functional, cell-based, U-87MG ATCC. As to conditions: Homo sapiens. An outline of the steps: as §2
Test [11] deals with U-87 MG. Put plainly: In vitro cytotoxicity expressed as concentration that inhibits 50% of U87 (glioblastoma) sensitive variant cell proliferation. The class given is functional, cell-based, U-87MG ATCC. As to conditions: Homo sapiens. In short, it runs like this: as §2
The subject of test [12] is HCT-15. Kind of test: In vitro cytotoxicity expressed as concentration that inhibits 50% of HCT 15 (colon) resistant variant cell proliferation. In kind it is functional, cell-based. As to conditions: Homo sapiens. In short, it runs like this: as §2
In test [13] the test system is LoVo. Kind of test: In vitro cytotoxicity expressed as concentration that inhibits 50% of LoVo (colon) sensitive variant cell proliferation. The class given is functional, cell-based. As to conditions: Homo sapiens. An outline of the steps: as §2
Test [14] concerns T-24. Kind of test: In vitro cytotoxicity expressed as concentration that inhibits 50% of T24 (bladder) sensitive variant cell proliferation. In kind it is functional, cell-based. As to conditions: Homo sapiens. An outline of the steps:
as §2

Test [15] is described as follows: In vitro cytotoxicity expressed as concentration that inhibits 50% of J82 (bladder) sensitive variant cell proliferation. The class given is functional. As to conditions: Homo sapiens. An outline of the steps:
as §2

By IC50 is commonly meant the concentration needed to halve the response being measured. Consider `CO[C@H]1Nc2ccccc2C(=O)N2C=C(/C=C/C(=O)N(C)C)C[C@@H]12`, for which the IC50 came out at 120 nM in the test on K562 [1]; 85 nM with K562 [2]; 75 nM in the test on Vero; 50 nM in the test with HCT-116; 86 nM in the test listed under Homo sapiens.

Consider `CN(C)C(=O)/C=C/C1=CN2C(=O)c3cc4c(cc3NC(S(=O)(=O)O)[C@@H]2C1)OCO4` (some centres not stated) [SODIUM BISULFITE ADDUCT], for which the IC50 worked out at 50 nM in the test on Vero, 25 nM with HCT-116 and 50 nM in the test filed under Homo sapiens.

With `CO[C@H]1Nc2cc3c(cc2C(=O)N2C=C(/C=C/C(=O)N(C)C)C[C@@H]12)OCO3`, the half-inhibitory concentration (IC50) stood at 8 nM in the test on HCT-15 [3]; 10 nM in test [4]; 10 nM in test [5]; 0.03 µM in the test on K562 [6]; 50 nM with K562 [2]; 9 nM with LoVo [7]. The 50% inhibitory concentration (IC50) was determined as 10 nM in the test with T-24 [8]; 30 nM with U373 MG; 37 nM in [9]; 38 nM in the test on U-87 MG [10]; 40 nM in the test on U-87 MG [11]; 20 nM in the test on Vero. Further, the IC50 in the test with HCT-15 [12] was 7 nM; in the test with HCT-116, 20 nM; in the test listed under Homo sapiens it was 5 nM; in the test on LoVo [13] it was 9 nM; in the test with T-24 [14], 10 nM.

For the molecule `COc1cccc2c1C(=O)c1c(O)c3c(c(O)c1C2=O)C[C@@](O)(C(=O)CO)C[C@@H]3O[C@H]1C[C@H](N)[C@H](O)[C@H](C)O1` [DOXORUBICIN], the IC50 in the test on HCT-15 [3] is 50 nM; in test [4], greater than 10000 nM; in test [15] it was 30 nM; with K562 [6], 7 µM; in the test with K562 [2], 50 nM; in the test with LoVo [7] it was 80 nM. Also, the IC50 with T-24 [8] was greater than 10000 nM; with U373 MG it was 10 nM; in test [9], 130 nM; in the test on U-87 MG [10], 140 nM; with U-87 MG [11], 60 nM; in the test on Vero, 5000 nM. Besides, the IC50 came out at 80 nM in the test with HCT-15 [12], 100 nM in the test listed under Homo sapiens, 8 nM in the test with LoVo [13] and 20 nM in the test on T-24 [14].

For `CO[C@@]12[C@H](COC(N)=O)C3=C(C(=O)C(C)=C(N)C3=O)N1C[C@@H]1N[C@@H]12` [MITOMYCIN], in the test listed under Homo sapiens, the IC50 came out at 500 nM.
